The text below walks through data of the EternaBench riboswitch data.

For the data set, the system named is MS2 coat protein. The experiment in a line: apparent Kd, MS2 coat protein; higher = weaker binding; RNA-MaP array; FMN 200 µM where present. Summed up:
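The titrant was SNAP-549-labelled MS2 coat protein, run from 0.7 or 1.5 nM in doubling steps to 3 µM. It was applied to designs transcribed by stalled E. coli RNA polymerase on Illumina sequencing-chip clusters, without ligand first and then with constant ligand, in 100 mM Tris-HCl pH 7.5, 80 mM KCl, 4 mM MgCl2, BSA, DTT, yeast tRNA and Tween-20. The apparent Kd is the median of filtered per-cluster binding-curve fits, with green signal normalised to red-channel RNA signal and control-cluster median Fmax.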

Setting [1] is: designed as: OFF switch for flavin mononucleotide, no ligand.
The mark [2] stands for this setting: ligand present: flavin mononucleotide, designed as: OFF switch for flavin mononucleotide.
Setting [3] is: designed as: ON switch for flavin mononucleotide, no ligand.
Setting [4] is: ligand present: flavin mononucleotide, designed as: ON switch for flavin mononucleotide.

A word on the apparent Kd: it is the concentration giving half-maximal binding under the conditions of the assay.

In the case of “GUAAUUAAGAGAGGAUAUUGACAUGAGGAUCACCCAUGUAUUUGGGAGUGUUCACUGAAUUCUUACGAGAAGGCUUUUAAAUAC”, the “apparent Kd” value was 329 nM under setting [1] and 285 nM under setting [2].

With “ACUUUACGAGGAUAUACUGUCGGGCCUCGGGCAUACAUGCGACAUGAGGAUCACCCAUGUAGAAGGCGUUUACU”, the “apparent Kd” value by setting is: under setting [1], 29.5 nM; under setting [2], 92 nM.

Consider “CCUCGACAUGAGGAUCACCCAUGUCAGGAUAUUGUGUUUCGGGUUUUUUACCGUUAGGCAAGAAGGGAUGUGUG”, for which the “apparent Kd” value came to 29.2 nM under setting [1] and 40.2 nM under setting [2].

In the case of “GCCAUCGCGUGAGGAUAUGCUCCGGUUUCCGGAGCAGAAGGCAUGUCAUAAGACAUGAGGAUCACCCAUGUAGUCAAGAUGGCA”, the “apparent Kd” value is, setting by setting: under setting [3], 270 nM; under setting [4], 11.4 nM.

For the sequence “CAGGUAGACUGAGGAUAUACAAUAAAGACCUAGUCUAUCUAGGUCAUCACAUGAGGAUCACCCAUGUAGAAGGCAGUCUGCCUG”, the “apparent Kd” value under setting [1] was 18.5 nM and the “apparent Kd” value under setting [2] worked out at 38.2 nM.

Take “GGGUGACAUGAGGAUCACCCAUGUCAGGAUAUGGGCCCGGGUUUGAAAGGGCCCGGGCCCAGAAGGGACUGCCC”: the “apparent Kd” value amounted to 55.3 nM under setting [1] and 127 nM under setting [2].

For “UAAAAACAUGAGGAUCACCCAUGUGAGGAUAUCGAAAAAAAAAAAUUAAAAAAGGAAGCGAGAAGGUACGGGAU”, the “apparent Kd” value by setting is: under setting [1], 53.1 nM; under setting [2], 49.6 nM.

Turning to “GGUCUACAUGAGGAUCACCCAUGUCAGGAUAUCGUGUGUUUUUUUUCGGCCGCGCGUGCGAGAAGGGACGUCUU”, the “apparent Kd” value reads like this: under setting [1], 17.6 nM; under setting [2], 18.1 nM.

As to “GCACGACAUGUAGGAUAUCGAGCGCCGAGCGCUCGAGAAGGACAUGAGGAUCACCCAUGUAUUCUGAGUGAGCGAGGUCGUGCA”, the “apparent Kd” value runs as follows: under setting [1], 45.7 nM; under setting [2], 393 nM.

For “CCAGCGUAUGUGAGGAUAUGCUGGUCCUUGGAUCAGCAGAAGGCACAUGAGGAUCACCCAUGUGAUGACGUUGG”, the “apparent Kd” value is, setting by setting: under setting [1], 50.9 nM; under setting [2], 287 nM.

Regarding “UCAUGUUUAGAGGAUAUGAUUACUCUAGAGUGAUCAGAAGGCUAGACAUGAGGAUCACCCAUGUCAGAACAUGU”, the “apparent Kd” value by setting is: under setting [1], 34.4 nM; under setting [2], 24.8 nM.

On to “GCCGCCCGAUCUGGCUUUUGGGCUAGAAGGGCAUAUGUGGUCCAGGACAUGAGGAUCACCCAUGUGCAGGAUAUAGCCCACCAC”, for which the “apparent Kd” value stood at 13.7 nM under setting [1] and 24.1 nM under setting [2].

On to “UGUAUACAUGAGGAUCACCCAUGUCAACGUAGUCGAGGAUAUGGGCAGCCGUGAGGCGUACUAGAAGGCGAAGAGG”, for which the “apparent Kd” value is, setting by setting: under setting [3], 337 nM; under setting [4], 110 nM.

Take “UUUAAGUCAGGAUAUCGUUAAUUUAAUUAAUUAUUUUAAUUCGAGAAGGGACAUGAGGAUCACCCAUGUAAUUU”: the “apparent Kd” value is, setting by setting: under setting [1], 36.8 nM; under setting [2], 60.2 nM.

Turning to “ACGGAACAUGAGGAUCACCCAUGUAUCCGAAAUAUGGACUCACAGGAUAUCCAGAGUUGCCAAUCGGAGAAGGGUGACUCCAGA”, the “apparent Kd” value is, setting by setting: under setting [3], 12.8 nM; under setting [4], 9.91 nM.

With “GAUUGAGAGCAGGAUAUCAUAGAAAUGUAUGAAUGAGAAGGGCUCACAUGAGGAUCACCCAUGUGGUCCUAGAU”, the “apparent Kd” value is, setting by setting: under setting [1], 27.2 nM; under setting [2], 171 nM.

On to “AAGAAGUAAGGAUAUGCAUGGCGGGACUUGCGUCGUGGCGUGCAGAAGGUACAUGAGGAUCACCCAUGUAAAGA”, for which the “apparent Kd” value turned out to be 27.2 nM under setting [1] and 15.4 nM under setting [2].

On to “GGGAGUGGAGGGAAUAACAUGAGGAUCACCCAUGUAUGGGAGAGAAGGCAGGUCGGAGGGCGAUCUGAGGAUAUUUAGACUCCU”, for which the “apparent Kd” value under setting [3] stood at 12.5 nM and the “apparent Kd” value under setting [4] is 10.3 nM.

For the sequence “GCUUGUAGAGGAUAUACAAGGGCCUUAGCGAAUAACACCGCACAUGAGGAUCACCCAUGUAGAAGGCUACCACC”, the “apparent Kd” value under setting [1] worked out at 15.6 nM and the “apparent Kd” value under setting [2] was found to be 77.6 nM.

Turning to “CUCCUGCAAGGAUAUACAUAGUGACGUCUGUUUAAUCUUAAACAUGAGGAUCACCCAUGUAGAAGGUGCGUCAC”, the “apparent Kd” value is, setting by setting: under setting [1], 16.7 nM; under setting [2], 18.1 nM.

Regarding “UUGUUAUAUGUAGGAUAUGCAUAUUAUUAUUAUGCAGAAGGACAUGAGGAUCACCCAUGUAUAUUGUUGUUAUAUAUUAUAUAU”, the “apparent Kd” value was 24 nM under setting [1] and 28.4 nM under setting [2].

On to “GUGGUCUGACAUGAGGAUCACCCAUGUGGAAUAAAUACGGGUUAGGAUAUCUUGAGGAUCACCCAAGAGAAGGGAUCGAUUGUU”, for which the “apparent Kd” value runs as follows: under setting [3], 52.8 nM; under setting [4], 45 nM.

Regarding “CCUCCCUGAGGAUAUCCACCCUCAUACAUGAGGAUCACCCAUGUUCAUCCGUGGCUACCCGGAGAAGGCAGCUCUG”, the “apparent Kd” value was determined as 57.8 nM under setting [1] and 49.7 nM under setting [2].

With “AACAUCGCAGGAUAUUCGUGCUCAGACAUGAGGAUCACCCAUGUUUGGUGGGUUGGAGAAGGAGAAGGGCGAUGGA”, the “apparent Kd” value is, setting by setting: under setting [1], 103 nM; under setting [2], 137 nM.

Regarding “UUGAUUAUACAAGGAUAUCAAUUGUAUACAAGUCUUACAUGAGGAUCACCCAUGUUAAAUUUUUUUGAGAAGGUGUAUUGUCAG”, the “apparent Kd” value is, setting by setting: under setting [3], 40.2 nM; under setting [4], 24 nM.

“CGCUACUACCAGAAGGACAUGAGGAUCACCCAUGUAGGAUAUGGGUUACACGUUCCUGUGAAUUGUAACGACGCUACGUAUGCG”: the “apparent Kd” value stood at 203 nM under setting [3] and 13.4 nM under setting [4].

For the sequence “GUGCUCGUGUGAGGAUAUGCUGCCGGGUCGGCUGCAGAAGGUACUAUUAUACAUGAGGAUCACCCAUGUCGCUUUUCUCCGGUG”, the “apparent Kd” value stood at 45.6 nM under setting [3] and 44.9 nM under setting [4].

Take “CCUCCUGCAAAGGAUAUCGCGCGGUGACGCUGUCGAGAAGGUUGUACAUGAGGAUCACCCAUGUGGUAUAAGAU”: the “apparent Kd” value under setting [1] is 202 nM and the “apparent Kd” value under setting [2] was found to be 472 nM.

Consider “GGGUGGCGUAGAGGAUAUGUGGUACAUGAGGAUCACCCAUGUGCAUAUGAUGUUCAUGUUUAUGUAUAGAAGGCUACGUCGCUA”, for which the “apparent Kd” value by setting is: under setting [3], 26.1 nM; under setting [4], 36.4 nM.

“AACACGAGAGGUGUUGUCUAACCACAUGAGGAUCACCCAUGUAAGGAUAUCGCGGCUAUCGGCAUCGAGAAGGUACAGGGAGCA”: the “apparent Kd” value runs as follows: under setting [1], 16.2 nM; under setting [2], 31.4 nM.

For “CUGAGUAGUCAGGAUAUGCUGUACAAAAGUACAGCAGAAGGGAUUACAUGAGGAUCACCCAUGUUUUCUUCAUG”, the “apparent Kd” value worked out at 56.1 nM under setting [1] and 137 nM under setting [2].

As to “AACAGCUCGUCAGGAUAUAUUAUCUUUUAAUGUAUUAAUGUACAUGAGGAUCACCCAUGUUGUUUGUAGAAGGGACGAGCUGAA”, the “apparent Kd” value under setting [1] was 8.88 nM and the “apparent Kd” value under setting [2] was determined as 9.34 nM.

In the case of “UCACGGAGCCUAGGAUAUACAUGAGGAUCACCCAUGUAUUAACGUUAGUGCUGGACUGAUUUGCUGUAGAAGGAGGUCACCGAA”, the “apparent Kd” value came out at 20.9 nM under setting [1] and 43.1 nM under setting [2].

Consider “ACUCUGCGAGGAUAUACAUGAGGAUCACCCAUGUGCGAGUUACUUGUGAGGUCGGUUGGUAGAAGGCGCGGAGA”, for which the “apparent Kd” value by setting is: under setting [1], 99.4 nM; under setting [2], 134 nM.

Consider “GGUGCGUAUGUGAGGAUAUGCUGGUCCUUGGAUCUGCAGAAGGCACAUGAGGAUCACCCAUGUGGUGUCGUACC”, for which the “apparent Kd” value worked out at 356 nM under setting [1] and 28.5 nM under setting [2].

As to “AAGGGUAGGCAGGAUAUCCAGGUCGACACCGCGGGAGAAGGGCUUACAUGAGGAUCACCCAUGUAGGGUGCGAU”, the “apparent Kd” value reads like this: under setting [1], 177 nM; under setting [2], 129 nM.

With “CAGUACUGAGGAUAUACAUGAGGAUCACCCAUGUGUUCCAGCUAGGAAACUAGCACUUGUAGAAGGCAGUACUG”, the “apparent Kd” value amounted to 24.6 nM under setting [1] and 267 nM under setting [2].
